Dynein transport: dynein cargo transport inhibition. 3617.4 mouse cells, GR-EGFP nuclear translocation imaging; test concentration mostly 20 µM; stimulated with dexamethasone, 1 µM; hits give low values. z-score, hits read low. 0.47% of 220,000 active. AID 1381;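 active = plate z-score of nuclear minus cytoplasmic receptor signal below a set negative limit, without overly bright fluorescence or cell loss, cut at about -3.5 in these data, passing the limit was not always enough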;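 also: z-score of nuclear minus cytoplasmic ring GR-EGFP intensity difference per well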
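Buffer or medium – tet-free medium with charcoal-stripped serum · Signal – automated 10x imaging of fixed Hoechst-stained cells · Also added – dexamethasone agonist, 1.0 µM final, for 30 min · Incubation – induction 48 h, compound 1 h, agonist 30 min · Read-out – GR-EGFP nuclear translocation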
Rad51 HR inh: blocks human Rad51 in homologous recombination; Q06609; hRad51 DNA strand exchange, fluorescence dequenching; inhibition, % at 10 µM; 0.085% of 200,000 active; AID 1385;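 active = inhibition above 40% at the single screening dose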;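 also: 0% = DMSO control wells and 100% = blanks with heterologous ssDNA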
Target sequence (Q06609 whole entry, looked up): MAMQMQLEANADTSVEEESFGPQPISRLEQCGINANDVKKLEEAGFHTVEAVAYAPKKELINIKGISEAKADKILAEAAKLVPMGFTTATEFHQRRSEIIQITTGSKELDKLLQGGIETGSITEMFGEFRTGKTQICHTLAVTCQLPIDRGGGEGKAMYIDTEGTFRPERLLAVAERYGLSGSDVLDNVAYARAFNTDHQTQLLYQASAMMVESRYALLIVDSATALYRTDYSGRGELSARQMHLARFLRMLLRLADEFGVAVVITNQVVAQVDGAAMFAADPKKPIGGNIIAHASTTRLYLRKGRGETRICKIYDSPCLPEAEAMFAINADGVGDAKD
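material = hRad51 filaments on single-stranded DNA | timing = filaments 15 min 37 °C, then compound 30 min | signal = FRET fluorescence dequenching, excitation 485 nm, emission 520 nm | benchmarks = control wells and blank wells on each plate | evaluation = percent inhibition relative to plate controls and blanks | compound = 10 µM final, single point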
b-catenin transl: modulators of beta-catenin nuclear translocation; nuclear translocation activity, % at 5 µM; HeLa beta-catenin nuclear translocation, immunofluorescence imaging; 0.3% of 190,000 active;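 active = nuclear translocation activity above 50% at 5 µM, with a well cell count of 50 or more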;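 also: per-cell ratio of nuclear to cytoplasmic median beta-catenin stain intensity; plate controls were DMSO negative control for no effect and GSK-3 inhibitor IX positive control for full effect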
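Assay system: human HeLa cells, native beta-catenin; doses: 5 µM primary, 0.02–20 µM confirmation; incubation: compound treatment 24 h, 37°C, 5% CO2; technique: fluorescence imaging of beta-catenin antibody stain plus DAPI; measure: % activation, nuclear-to-cytoplasmic median beta-catenin signal ratio per cell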
Tb hexokinase: blocks Trypanosoma brucei hexokinase 1 activity. recombinant TbHK1, G6PDH-coupled NADH A340. inhibition, % at 10 µM. 0.11% of 220,000 active;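 active = inhibition of 50% or more in the single-dose primary screen; inactive = inhibition below 50%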
MT stabilize HCS: microtubule stabilizers in HeLa cells | HeLa tubulin immunostaining HCS, 24 h; share of cells brighter than vehicle mean+2SD | % tubulin-high responders, % at 10 µM | 0.83% of 200,000 active;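 active = plate Z-score above 3 for both tubulin-high and condensed-nucleus cell shares, with cell loss under 80%, at 10 µM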;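 also: anti alpha tubulin signal scored within the nucleus-defined area of each cell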
* hit, by the source's call. A selection: hits, their analogues and other compounds. The true share with any hit is near 1.5%.

How did COc1cc(/C=C2/CC/C(=C/c3ccc(O)c(OC)c3)C2=O)ccc1O do in these assays?
Dynein transport: -1; b-catenin transl: 45; Tb hexokinase: -22

How did C/C=C/COC(=O)c1[nH]c2c(c1C)C(=O)CC(c1ccco1)C2 (stereo unspecified) do in these assays?
Dynein transport: -0.8; Rad51 HR inh: 1; b-catenin transl: 154*; Tb hexokinase: 4; MT stabilize HCS: 9

What do the screens show for `Cc1cccc(Cn2cc(/C=C/[N+](=O)[O-])c3ccccc32)c1`?
Dynein transport: -1.2; Rad51 HR inh: -4; b-catenin transl: 4; Tb hexokinase: -1; MT stabilize HCS: 3

What do the screens show for `CC12CCC(C(=O)Nc3cccc(Cl)c3Cl)([C@H](Br)C1=O)C2(C)C` (stereo partly specified)?
Dynein transport: -0.49; Rad51 HR inh: 15; b-catenin transl: -1; Tb hexokinase: -4

How did OCC[C@H]1C[C@H](O)[C@@H](O)[C@@]2(CCCO2)O1 do in these assays?
Rad51 HR inh: -2

What do the screens show for `CCN(CC)c1ccc(NC(=O)CCCOc2cccc(C)c2)cc1`?
Dynein transport: -0.17; Rad51 HR inh: 41*; Tb hexokinase: -1; MT stabilize HCS: 2

Results for COc1ccc(-c2cc(=Nc3c(C)n(C)n(-c4ccccc4)c3=O)c3ccccc3o2)cc1 ?
Dynein transport: -0.011; Rad51 HR inh: -7; b-catenin transl: 2; Tb hexokinase: -10; MT stabilize HCS: 6

How did C=CCn1cc(/C=N\NC(=O)c2cc3c(ccc4ccccc43)o2)c2ccccc21 do in these assays?
Dynein transport: -0.27; Rad51 HR inh: 13; Tb hexokinase: -22; MT stabilize HCS: 7

How did Cc1cccc(-n2c(CNC(=O)c3cccc([N+](=O)[O-])c3C)n[nH]c2=S)c1 do in these assays?
Dynein transport: -0.0099; Rad51 HR inh: -3; b-catenin transl: -1; Tb hexokinase: 7; MT stabilize HCS: 14*

Results for O=C(N/N=C/c1ccc([N+](=O)[O-])o1)c1cc(-c2ccc(-c3ccccc3)cc2)nc2ccccc12 ?
Dynein transport: 1.8; b-catenin transl: 46; Tb hexokinase: -14; MT stabilize HCS: 12*

How did Cc1c(N/N=C(\C#N)C(=O)c2ccccc2)c(=O)n(-c2ccccc2)n1C do in these assays?
Dynein transport: 0.51; b-catenin transl: 2; Tb hexokinase: 47; MT stabilize HCS: 4

What do the screens show for `CCN(CC)CC(=O)Nc1ccc(C)cc1Br`?
Dynein transport: -1.1; b-catenin transl: 0; Tb hexokinase: 5; MT stabilize HCS: 2

Results for CCn1ncc(C2=NOC(C(=O)NCc3ccc(Cl)cc3)C2)c1C (stereo unspecified) ?
Dynein transport: 1; b-catenin transl: 278*; Tb hexokinase: -2; MT stabilize HCS: 13

What do the screens show for `CCc1ccc(C2=CC(c3cc(Br)ccc3F)n3ncnc3N2)cc1` (stereo unspecified)?
Dynein transport: -0.46; Rad51 HR inh: 1; b-catenin transl: 2; Tb hexokinase: -6; MT stabilize HCS: 30*

What do the screens show for `COC(=O)c1nnn(-c2nonc2N)c1CN1CCc2ccccc21`?
Dynein transport: -1.5; Rad51 HR inh: -7; b-catenin transl: 0; Tb hexokinase: -9; MT stabilize HCS: 36*

What do the screens show for `CCc1ccc(CCC(=O)Nc2sc3c(c2C#N)CCCC3)o1`?
Dynein transport: -0.68; Rad51 HR inh: -4; b-catenin transl: 64*; Tb hexokinase: -1; MT stabilize HCS: 17*

How did Cc1c(C(=O)N2CCOCC2)[nH]c2c1C(=O)CC(c1ccccc1Cl)C2 (stereo unspecified) do in these assays?
Dynein transport: 0.52; Rad51 HR inh: -2; Tb hexokinase: -3; MT stabilize HCS: 41*

How did COC(=O)/C=C/c1ccccc1S(=O)(=O)N(Cc1ccccc1)Cc1ccco1 do in these assays?
Dynein transport: -0.22; Rad51 HR inh: -1; b-catenin transl: 74*; Tb hexokinase: -11

How did COc1cc(C2Nc3ccc4ncccc4c3C3=C2C(=O)CCC3)ccc1O (stereo unspecified) do in these assays?
Dynein transport: -0.35; Rad51 HR inh: 7; b-catenin transl: -2; Tb hexokinase: -16; MT stabilize HCS: 27*

What do the screens show for `O=c1c2[nH]c3ccccc3c2ncn1Cc1cccnc1`?
Dynein transport: 0.84; Rad51 HR inh: -7; b-catenin transl: 3; Tb hexokinase: 0; MT stabilize HCS: 2

What do the screens show for `CC1=C(c2ccccc2)[N+](=O)C2(CCCC2)N1[O-]`?
Dynein transport: 0.37; Rad51 HR inh: -6; b-catenin transl: -1; Tb hexokinase: -10; MT stabilize HCS: 2

What do the screens show for `COc1ccc2[nH]c3c(NCc4ccco4)ncnc3c2c1`?
Dynein transport: 0.47; Rad51 HR inh: -6; b-catenin transl: 6; Tb hexokinase: -8; MT stabilize HCS: 27*

How did CCC1=Nc2cc(C(=O)NCc3ccco3)ccc2Sc2ccc(C)cc21 do in these assays?
Dynein transport: -0.5; Rad51 HR inh: 5; b-catenin transl: 74*; Tb hexokinase: 19; MT stabilize HCS: 4

Results for O=C(O)C1CCCCC1C(=O)NCCc1ccc(F)cc1 (stereo unspecified) ?
Dynein transport: 1.2; Rad51 HR inh: 1; b-catenin transl: -1; Tb hexokinase: 2; MT stabilize HCS: 2

What do the screens show for `CN(C)c1ccc(-c2nn3c(-c4ccccc4Cl)nnc3s2)cc1`?
Dynein transport: 0.1; Rad51 HR inh: 3; b-catenin transl: 78*; Tb hexokinase: -11; MT stabilize HCS: 29*

Results for Cc1cc(C)c2c(=O)n(CC(=O)Nc3cccc(Cl)c3C)sc2n1 ?
Dynein transport: -1.1; Rad51 HR inh: 7; b-catenin transl: 2; Tb hexokinase: 16

Results for CCOC(=O)c1c2c3c(cccc3[nH]c1=O)C(=O)c1ccccc1-2 ?
Dynein transport: -0.059; Rad51 HR inh: -11; b-catenin transl: 1; Tb hexokinase: -4; MT stabilize HCS: 4

What do the screens show for `C[C@H](NC(=O)c1nc[nH]c1C(=O)NC(c1ccccc1)c1ccccc1)C(=O)OCc1ccccc1`?
Dynein transport: -0.46; Rad51 HR inh: -9; b-catenin transl: -2; Tb hexokinase: 1

How did CCc1nnc(NC(=O)CSc2nccn2-c2cccc(C)c2C)s1 do in these assays?
Dynein transport: -0.27; Rad51 HR inh: -4; b-catenin transl: 0; Tb hexokinase: -8; MT stabilize HCS: 19*

Results for CC1=CC(C)(C)N(S(=O)(=O)c2ccc(C)cc2)c2ccccc21 ?
Dynein transport: -0.4; Rad51 HR inh: -1; Tb hexokinase: 10; MT stabilize HCS: 12

What do the screens show for `C=CCOC(=O)c1[nH]c2c(c1C)C(=O)CC(c1ccco1)C2` (stereo unspecified)?
Dynein transport: 0.41; Rad51 HR inh: -1; b-catenin transl: 89*; Tb hexokinase: 6; MT stabilize HCS: 11
